Results as given in ChEMBL document CHEMBL5576140, “Computational Design of Pore-Forming Peptides with Potent Antimicrobial and Anticancer Activities” (J Med Chem, 2024).
Activity calls are given as the source filed them. The calls are words filed in the database; no cut-off is given here.

Columns and labels:
[1] = Hemolytic activity against human RBC incubated for 1 hr by microplate reader analysis; assay type: toxicity, cell-based, Erythrocyte; conditions: red blood cells (erythrocytes)
How it was run: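 Human red blood cells exposed to peptides up to 50 μM; hemolysis measured, IC50 derived where reached.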

Staphylococcus aureus [2] = assay: Antimicrobial activity against Staphylococcus aureus NE163 harboring single transposon insertion mutation in aureolysin at 30 uM incubated for 18 hrs relative to control; assay type: functional
How it was run: (§1)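 CA-MRSA USA300 LAC derivative JE2 and single transposon insertion mutants derived from JE2, each lacking an extracellular protease gene, were exposed to peptides up to 30 μM. The read-out was percent growth inhibition. Peptides were dissolved in PBS, and tests were run in triplicate.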

Staphylococcus aureus [3] = assay: Antimicrobial activity against Staphylococcus aureus NE1740 harboring single transposon insertion mutation in staphopain A at 30 uM incubated for 18 hrs relative to control; assay type: functional; how it was run: as §1
[4] = Toxicity against reconstructed human skin model assessed as irritation at 50 uM incubated for 1 hr followed by compound washout measured after 42 hrs by MTT assay; assay type: tissue-based, Skin of body
How it was run: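 Reconstructed human epidermis with stratum corneum, per OECD TG 439 skin irritation guideline. Tissues exposed 1 h to peptide at 50 μM, then 42 h post-treatment incubation. Viability read by MTT. Controls were SDS and melittin.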

[5] = Stability in human serum assessed as half life at 10 mg/ml by UPLC-MS analysis; assay type: ADME, cell-free
How it was run: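 Peptides dissolved in PBS and incubated in 25% human serum. Intact peptide remaining followed over time to at least 6 h; half-life taken as time to 50% stability.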

Acinetobacter baumannii [6] = assay: Anti-infective activity against Acinetobacter baumannii ATCC 19606 infected in neutropenic CD-1 mouse deep thigh infection model assessed as reduction in bacterial load at 0.16 mg/kg, ip measured after 4 days; assay type: functional, organism-based; conditions: time 4.0 day
How it was run: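 Neutropenic mice infected intramuscularly in right thigh with 10⁶ cells per mL A. baumannii ATCC 19606; single intraperitoneal peptide dose at 10× MIC; bacterial load determined 4 days after treatment (euthanized day 8); n = 6 per group from three inocula; one-way ANOVA with Dunnett's test versus untreated.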

Mus musculus = assay: Induction of wound healing activity in immunosuppressed Balb/c mouse excisional dorsal wound infection model infected with Acinetobacter baumannii NCTC 13301 assessed as reduction in necrosis of epidermal tissue at wound edges at about 10 mg/kg treated for 7 days once daily; assay type: functional, organism-based; conditions: time 7.0 day
[7] = Toxicity in immunosuppressed Balb/c mouse excisional dorsal wound infection model infected with Acinetobacter baumannii NCTC 13301 assessed as body weight loss at about 10 mg/kg treated for 7 days once daily measured after 45 days; assay type: organism-based; conditions: in vivo, 1080 h, time 45 day
How it was run: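 Excisional dorsal wound model in immunosuppressed mice infected with 5 × 10⁴ cells per mL of A. baumannii. Treated, PBS-treated and untreated groups were compared. Body weight and survival were followed for 45 days.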

Staphylococcus aureus [8] = assay: Depolarization of cytoplasmic membrane in Staphylococcus aureus ATCC 12600 at MIC measured for 45 mins by DiSC3-(5) dye based assay; assay type: functional, organism-based
How it was run: (§2)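 Bacteria loaded with membrane-potential dye DiSC3-(5), then treated with peptide at its MIC for the respective strain; depolarization read as rise in dye fluorescence; polymyxin B and levofloxacin as reference antibiotics.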

Acinetobacter baumannii [9] = assay: Depolarization of cytoplasmic membrane in Acinetobacter baumannii ATCC 19606 at MIC measured for 45 mins by DiSC3-(5) dye based assay; assay type: functional, organism-based; how it was run: as §2
Escherichia coli = assay: Depolarization of cytoplasmic membrane in Escherichia coli ATCC 11775 at MIC measured for 45 mins by DiSC3-(5) dye based assay; assay type: functional, organism-based; how it was run: as §2
Klebsiella pneumoniae = assay: Induction of outer membrane permeabilization in Klebsiella pneumoniae ATCC 13883 measured for 20 mins by NPN uptake assay; assay type: functional, organism-based
How it was run: (§3)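 Outer-membrane permeabilization of Gram-negative bacteria read as rise in fluorescence of the lipophilic dye NPN, which enters only when outer-membrane integrity is compromised. Peptides applied at their MIC against the respective strain; polymyxin B and levofloxacin as reference antibiotics. Triplicates.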

Pseudomonas aeruginosa = assay: Induction of outer membrane permeabilization in Pseudomonas aeruginosa PAO1 measured for 20 mins by NPN uptake assay; assay type: functional, organism-based; how it was run: as §3
NCI-H460 = assay: Anti-cancer activity against human NCI-H460 cells incubated for 72 hrs by Cell Titer Glo assay; assay type: functional, cell-based; conditions: NCI-H460, 72 h
K562 [10] = assay: Anti-cancer activity against human K562 cells incubated for 72 hrs by Cell Titer Glo assay; assay type: functional, cell-based; conditions: K562, 72 h
MCF7 [11] = assay: Anti-cancer activity against human MCF7 cells incubated for 72 hrs by Cell Titer Glo assay; assay type: functional, cell-based; conditions: MCF7, 72 h
MOLT-4 = assay: Anti-cancer activity against human MOLT-4 cells incubated for 72 hrs by Cell Titer Glo assay; assay type: functional, cell-based; conditions: MOLT-4, 72 h
OVCAR-3 = assay: Anti-cancer activity against human OVCAR-3 cells incubated for 72 hrs by Cell Titer Glo assay; assay type: functional, cell-based; conditions: OVCAR-3, 72 h
PC-3 = assay: Anti-cancer activity against human PC-3 cells incubated for 72 hrs by Cell Titer Glo assay; assay type: functional, cell-based; conditions: PC-3, 72 h
T47D = assay: Anti-cancer activity against human T47D cells incubated for 72 hrs by Cell Titer Glo assay; assay type: functional, cell-based
U-251 = assay: Anti-cancer activity against human U-251MG cells incubated for 72 hrs by Cell Titer Glo assay; assay type: functional, cell-based; conditions: U-251, 72 h
K562 [12] = assay: Anti-cancer activity against human K562 cells at 10 uM incubated for 30 mins; assay type: functional, cell-based
HL-60 = assay: pH-dependent anticancer activity against human HL-60 cells in PBS medium at 10 uM incubated for 1 hr; assay type: functional, cell-based
How it was run: (§4)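 Cells cultured in RPMI, DMEM or PBS, each adjusted to pH 8, 7 or 6, plus one unadjusted (~7.6). Peptide at 10 μM for only 1 h, to limit pH drift from CO₂-bicarbonate buffering. Cell viability read. Controls were melittin, ampicillin and PBS. Two independent repetitions; effects analysed by ANOVA.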

K562 [13] = assay: pH-dependent anticancer activity against human K562 cells in RPMI medium at 10 uM incubated for 1 hr; assay type: functional, cell-based; how it was run: as §4
K562 [14] = assay: pH-dependent anticancer activity against human K562 cells in DMEM medium at 10 uM incubated for 1 hr; assay type: functional, cell-based; how it was run: as §4
K562 [15] = assay: pH-dependent anticancer activity against human K562 cells in PBS medium at 10 uM incubated for 1 hr; assay type: functional, cell-based; how it was run: as §4
MCF7 [16] = assay: pH-dependent anticancer activity against human MCF7 cells in DMEM medium at 10 uM incubated for 1 hr; assay type: functional, cell-based; how it was run: as §4
MCF7 [17] = assay: Induction of apoptosis in human MCF7 cells in DMEM medium at pH 6 assessed as increase in cleaved capase-3 level at 5 uM; assay type: functional, cell-based
How it was run: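 MCF-7 cells treated with peptides at pH 6; apoptosis detected by immunoblotting for cleaved PARP and cleaved caspase-3.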

B cell = assay: Cytotoxicity against human B-lymphocytes assessed as deleterious effect upto 50 uM by flow cytometry; assay type: toxicity, cell-based
How it was run: (§5)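 Whole blood from a healthy donor treated with peptides up to 50 μM; effect on B and T lymphocytes, granulocytes and monocytes assessed.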

T-cell line = assay: Cytotoxicity against human T-lymphocytes assessed as deleterious effect upto 50 uM by flow cytometry; assay type: toxicity, cell-based; how it was run: as §5
[18] = Cytotoxicity against human granulocytes assessed as deleterious effect upto 50 uM by flow cytometry; assay type: toxicity, cell-based; conditions: granulocyte; how it was run: as §5
Monocyte = assay: Cytotoxicity against human monocytes assessed as deleterious effect upto 50 uM by flow cytometry; assay type: toxicity, cell-based; how it was run: as §5

H-KKKKLKKILKKLFQFINQLDNQLQDIKQNK-NH2
IC50 at 1 h [1]: > 50 µM
inhibition at 30 µM (Staphylococcus aureus [2]): < 45%
inhibition at 30 µM (Staphylococcus aureus [3]): < 45%
Activity [4]: Non-Toxic
half-life at 10 mg/ml [5]: > 360 min
Activity (Acinetobacter baumannii [6]): Active
Activity (Mus musculus): Active
Activity [7]: Toxic
Activity (Staphylococcus aureus [8]): Active
Activity (Acinetobacter baumannii [9]): Active
Activity (Escherichia coli): Active
Activity (Klebsiella pneumoniae): Active
Activity (Pseudomonas aeruginosa): Active
IC50 (NCI-H460): 1000 nM
IC50 (K562 [10]): 1000 nM
IC50 (MCF7 [11]): 1000 nM
IC50 (MOLT-4): 1000 nM
IC50 (OVCAR-3): 1000 nM
IC50 (PC-3): 1000 nM
IC50 (T47D): 1000 nM
IC50 (U-251): 1000 nM
Activity (K562 [12]): Active
Activity (HL-60): Active
Activity (K562 [13]): Active
Activity (K562 [14]): Active
Activity (K562 [15]): Active
Activity (MCF7 [16]): Active
Activity (MCF7 [17]): Active
Activity (B cell): Non-Toxic
Activity (T-cell line): Non-Toxic
Activity [18]: Non-Toxic
Activity (Monocyte): Non-Toxic
